Only some compounds are listed: those with a hit (about 2.9% of all), similar ones and a draw of the others.
M1 PAM parental = nonselective calcium activators in parental CHO-K1 cells, primary screen, counter-screen for M1 PAM project, cell-based, Fluo-8 calcium fluorescence, full deck, 1536-well | ATP EC20; 0% at ATP EC20, 100% at ATP max | hit rate 0.02% among 360,000 | AID 602247, 2012 | activation, % at 3 µM;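 active = activation above the run cutoff, the mean activation of all test compounds plus 3 SD, cut at about 40% in these data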;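 also: peak over basal fluorescence ratio in a 140 s read after ATP addition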
CHO-K1 Ca antag = nonselective inhibitor or artifact in parental CHO-K1 cells; ATP-induced calcium, Fluo-8 fluorescence; inhibition, % at 3 µM; hit rate 0.6% among 360,000; AID 602250;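 active = inhibition above a per-plate cutoff, the plate's mean sample inhibition plus 3 SD, cut at about 24% in these data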;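 also: 0% = DMSO plus EC80 ATP and 100% = DMSO alone without ATP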
OX1R antag-1 = OX1R (HCRTR1) antagonists, primary screen, fluorescence, CHO/OX1R cells, Fluo-8 calcium, orexin A | inhibition, % at 5 µM | Orexin/Hypocretin receptor type 1 (Homo sapiens), O43613 | Fluo-8 calcium fluorescence | AID 434989, 2010 | hit rate 0.43% among 330,000;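 active = inhibition above its plate's threshold, mean inhibition of all tested compounds on the plate plus 3 SD, cut at about 37% in these data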;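 also: 0% = orexin A challenge wells and 100% = SB-334867-A antagonist wells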
Target sequence (O43613 whole entry, looked up): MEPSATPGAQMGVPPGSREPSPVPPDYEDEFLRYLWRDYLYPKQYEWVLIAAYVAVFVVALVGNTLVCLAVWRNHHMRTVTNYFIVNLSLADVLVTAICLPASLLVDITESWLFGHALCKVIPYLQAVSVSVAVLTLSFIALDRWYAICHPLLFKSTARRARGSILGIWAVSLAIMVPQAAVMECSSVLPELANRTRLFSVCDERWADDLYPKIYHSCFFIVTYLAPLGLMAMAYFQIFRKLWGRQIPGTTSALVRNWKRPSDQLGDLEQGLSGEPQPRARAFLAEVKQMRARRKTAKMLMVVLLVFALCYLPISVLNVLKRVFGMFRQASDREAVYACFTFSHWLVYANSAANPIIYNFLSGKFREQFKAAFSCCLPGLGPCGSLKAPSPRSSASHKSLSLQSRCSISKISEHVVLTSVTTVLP
OX1R antag-2 = antagonists of human orexin 1 receptor (OX1R). AID 485270, 2010. Orexin/Hypocretin receptor type 1 (Homo sapiens), O43613. OX1R-expressing cells, FRET antagonist read-out. inhibition, % at 6.6 µM. hit rate 1.8% among 330,000; in the data active = inhibition mostly above about 38%, no sharp cut-off; inactive = mostly below about 40%;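 also: 0% = agonist challenge alone and 100% = reference antagonist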
CHO parental Ca = ATP-evoked calcium signal inhibitors, parental CHO, primary screen, counter-screen for OX1R antagonist project, cell-based, fluorescence, Fluo-8 calcium dye; hit rate 0.63% among 330,000; AID 463079, 2010; parental CHO-K1, ATP-induced calcium, Fluo-8 fluorescence; inhibition, % at 5.6 µM;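 active = inhibition above that plate's mean sample inhibition plus 3 SD, cut at about 26% in these data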;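 also: 0% = ATP-challenged DMSO wells and 100% = DMSO wells without ATP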
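Test system: parental CHO cells; detection: calcium-sensitive Fluo-8 fluorescence; evaluation: percent inhibition of calcium signal; also added: ATP as calcium-mobilizing challenge; repeats: one well per compound; control set: ATP-challenged DMSO wells low, unchallenged DMSO wells high; compound: single nominal dose of 5.6 µM per compound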
M1 ag parental = counter-screen for M1 agonists: effect in parental CHO-K1 cells; Fluo-8 calcium fluorescence; scaled to maximal ATP response, vehicle zero; activation, % at 3 µM; hit rate 0.48% among 360,000; AID 602248, 2012; in the data active = activation above about 15%;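 also: untransfected CHO-K1 host cells lacking M1 receptor as counterscreen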
Active calls of the source: *; x = not tested or not shown.

SMILES | M1 PAM parental | CHO-K1 Ca antag | OX1R antag-1 | OX1R antag-2 | CHO parental Ca | M1 ag parental
Nc1nnc(SCC(=O)NNC(=O)c2ccc([N+](=O)[O-])cc2)s1 | 0 | -18 | 1 | 36* | -2 | 0
O=C(C[n+]1ccc(C(=O)c2ccccc2)cc1)Nc1ccc(C(F)(F)F)cc1 | 21 | -11 | -19 | 42 | -4 | 1
O=C(C1=C(c2ccccc2)C(=O)c2ccccc2C1=O)c1ccccc1 | 30 | -17 | x | x | x | 1
CC(OC(=O)c1cccc(S(=O)(=O)N(C)C)c1)C(=O)NCc1ccc2c(c1)OCO2 (stereo not drawn) | -6 | 9 | -24 | 3 | 1 | 7
Cc1ccc(-n2nc(C)c(=O)c(-c3ccccc3)c2NC(=O)C(C)C)cc1 | -3 | -6 | -6 | 7 | -24 | 0
CC(C)c1ccc(S(=O)(=O)Nc2ccc(SC(F)F)cc2)cc1 | 2 | 0 | -11 | -2 | 42* | 4
Cc1nc(SCc2nc3cc(Cl)c(F)cc3[nH]2)c2oc3ccccc3c2n1 | 10 | -10 | 33 | 53* | 1 | 0
CCCN(CC(=O)Nc1ccc(F)c(F)c1F)C(=O)Cc1ccc(OC)c(S(=O)(=O)N2CCOCC2)c1 | 12 | -14 | x | x | x | 0
COCCCn1c(=N)c(C(=O)NCc2ccc3c(c2)OCO3)cc2c(=O)n3cccc(C)c3nc21 | 8 | -11 | x | x | x | 0
CCN(C(=O)COC(=O)c1ccco1)c1c(N)n(Cc2ccccc2)c(=O)[nH]c1=O | 8 | -17 | -9 | 9 | 0 | 1
Cc1ccc(-n2nc3cc(C)c(N)cc3n2)cc1 | 24 | -13 | -10 | 5 | -3 | 0
CCOC(=O)C1=C(CS(=O)(=O)c2ccc(C)cc2)NC(=O)NC1c1cc(OC)c(O)c(OC)c1 (stereo not drawn) | -13 | -6 | -12 | 39 | -1 | 0
CCN1CCN(S(=O)(=O)c2ccc(Cl)c(C(=O)N(C)Cc3ccccc3)c2)CC1 | 17 | 24* | -34 | 5 | -21 | 0
O=C(Cn1cc(COc2ccc(Br)cc2[N+](=O)[O-])nn1)c1ccc(O)cc1 | -9 | 25* | x | x | x | 2
COc1cc(NC(=S)Nc2ncccc2C)cc(OC)c1OC | 14 | 2 | 3 | 45* | -1 | 1
CCOC(=O)CSC1=NC(=O)/C(=C\c2ccc(Cl)cc2)S1 | -13 | -1 | 5 | 72* | -5 | 3
Cc1ccc(SC2=C(N(C)C)C(=O)c3ccccc3C2=O)cc1 | -20 | 1 | x | x | x | -1
Cn1c2ccccc2c2n[nH]c(=S)nc21 | 12 | 7 | 3 | 25 | -2 | 15*
CCn1c(=NC(=O)c2ccco2)sc2cccc(F)c21 | 12 | -2 | -4 | 65* | -17 | 0
COc1ccc(-c2n(CC(=O)OC3CC(C)CCC3C(C)C)c3ccccc3[n+]2C)cc1 (stereo not drawn) | -4 | 24* | x | x | x | 6
CCOC(=O)c1oc2cccc(O)c2c1C | 16 | -4 | -14 | 39* | -5 | 2
C=CCN(CC=C)CCCOc1ccccc1C(=O)OC | 27 | -11 | -19 | 10 | -9 | 1
COc1ccc(OC)c(NC(=O)c2ccc(-c3csc(C)n3)cc2)c1 | 25 | -17 | 17 | 51* | -25 | 2
Nn1c(SCC(=O)N2CCCC2)nnc1-c1cccs1 | -11 | 27* | x | x | x | 0
CCOc1ccc2nc(NC(=O)c3ccc(C)o3)sc2c1 | -19 | 6 | -2 | 38* | -15 | 1
SMILES | M1 PAM parental | CHO-K1 Ca antag | OX1R antag-1 | OX1R antag-2 | CHO parental Ca | M1 ag parental
CC(=O)c1cccc(S(=O)(=O)NC2CCSc3ccccc32)c1 (stereo not drawn) | -9 | 1 | -12 | 38 | -21 | 1
COc1ccccc1CNC(=O)C(=O)NCCC1CCCCN1S(=O)(=O)c1ccc(C)cc1 (stereo not drawn) | 19 | 3 | -16 | 34 | 2 | 3
CCSc1nnc(NC(=O)NC(CC)(C(F)(F)F)C(F)(F)F)s1 | -5 | 34* | 66* | 47 | 79* | 7
O=C(c1ccc(-c2nc3ccccc3s2)s1)N1CCOCC1 | x | x | -19 | 30 | -9 | x
CCCCc1nc2cc(C(=O)N3CCCC(COC)C3)ccc2o1 (stereo not drawn) | -9 | -1 | -19 | 12 | -19 | 0
CCc1ccc(S(=O)(=O)/N=C2\C=C(Nc3ccc(O)cc3)C(=O)c3ccccc32)cc1 | -12 | -15 | 15 | 33 | -4 | -1
CN(C)c1ccc(-c2csc(C(O)c3ccc(F)cc3)n2)cc1 (stereo not drawn) | 1 | -2 | x | x | x | 23*
O=C(NC1CC1)C1CCN(S(=O)(=O)c2cc([N+](=O)[O-])ccc2Cl)CC1 | 16 | -13 | -12 | 16 | -12 | 0
NC(=O)CN1CCOCCOCCN(CC(N)=O)CCOCCOCC1 | -2 | 49* | -11 | 28 | -2 | 2
COc1ccccc1CCNC(=O)c1cccc(NC(=O)CC2SC(N3CCCCC3)=NC2=O)c1 (stereo not drawn) | 8 | -12 | x | x | x | 1
COCCNC(=O)C1Cc2c(ccc3ccccc23)O1 (stereo not drawn) | 19 | -11 | -8 | 9 | -7 | 2
CSc1cccc(NC(=O)Nc2ccc(Cl)cc2)c1 | -3 | 26* | 49* | 51* | 81* | 12
CC(=O)NCc1ccc(-c2csc(-c3cccs3)n2)cc1 | -6 | -18 | -14 | 63* | -9 | 2
CC(=O)c1ccc(NC(=S)NCc2ccco2)cc1 | 3 | 2 | -7 | 11 | 18 | 2
COc1ccccc1-c1ccc(SCc2cccc(C)c2)nn1 | -4 | -16 | 14 | 18 | 48* | 0
COc1ccc(Cl)cc1NC(=O)c1cnc2n(c1=O)CCS2 | 17 | -11 | -12 | -1 | -8 | 0
CCc1cc(C(=O)Nc2cc(Cl)ccc2N2CCN(C)CC2)sc1C | -20 | 28* | -40 | 3 | -28 | 0
O=C(NC1CCCC1)c1cc(COc2ccc3ncccc3c2)on1 | -1 | 12 | 31 | 24 | 52* | 14
CCOC(=O)C1(C)CCCN1C(=O)c1cccc2ccccc12 (stereo not drawn) | 9 | -4 | x | x | x | 0
CCOc1cc(OCC)cc(C(=O)N2CCC[C@@H]2C(=O)N2CCC[C@@H]2C(=O)NCc2ccccc2Cl)c1 | -4 | 10 | x | x | x | 17*

From PubChem BioAssay
